Data from ChEMBL document CHEMBL4477194, “Royal Jelly Constituents Increase the Expression of Extracellular Superoxide Dismutase through Histone Acetylation in Monocytic THP-1 Cells” (J Nat Prod, 2016).
Calls of active or inactive are those of the source. The rule behind the calls is not given here.

How the values were obtained:
[1] = organism: Homo sapiens; experiment: Upregulation of HDAC1 inhibition/ERK signalling activation-mediated extracellular SOD protein expression in human THP1 cells at 1 uM after 24 hrs by ELISA; assay type: cell-based
Method in brief: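 EC-SOD protein content was measured by ELISA in THP-1 cells after 24 h treatment, with cells collected in PBS. Cells were cultured in RPMI 1640 with 10% heat-inactivated FCS at 37 °C and 5% CO2. Values are mean ± SD of three independent experiments, compared against untreated cells.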

[2] = organism: Homo sapiens; experiment: Upregulation of HDAC1 inhibition/ERK signalling activation-mediated extracellular SOD mRNA expression in human THP1 cells at 1 uM after 24 hrs by RT-PCR method; assay type: cell-based
Method in brief: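 THP-1 cells (RPMI 1640, 10% heat-inactivated FCS, 37 °C, 5% CO2) were seeded at 2.0 × 10^6 cells/dish and treated for 24 h. Cells were washed with cold PBS and lysed in TRIzol, then analysed by real-time RT-PCR normalized to 18S rRNA. Values are mean ± SD of three independent experiments, with ANOVA and Bonferroni tests.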

[3] = biological target: Histone deacetylase 1 (Homo sapiens) (UniProt Q13547); experiment: Inhibition of recombinant HDAC1 catalytic domain (unknown origin) using HDAC substrate at 100 uM preincubated for 1 hr followed by substrate addition measured after 30 mins by fluorescence assay relative to control
Method in brief: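 Recombinant HDAC1 in assay buffer exposed to compound at 100 μM for 1 h. Fluorogenic HDAC substrate then added, 30 min at 37 °C in the dark. Developer added, 15 min at room temperature. Fluorescence read at ex 365 nm, em 410–460 nm, relative to untreated.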

[4] = organism: Homo sapiens; experiment: Upregulation of HDAC1 inhibition/ERK signalling activation-mediated extracellular SOD mRNA expression in human THP1 cells at 100 uM after 24 hrs in presence of ERK inhibitor U0126 by RT-PCR method; assay type: cell-based
Method in brief: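 THP-1 cells pretreated 30 min with 5 μM U0126, then exposed to compound at 100 μM for 24 h. EC-SOD mRNA measured by real-time RT-PCR normalized to 18S rRNA.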

[5] = biological target: Histone deacetylase 1 (Homo sapiens) (UniProt Q13547); experiment: Inhibition of HDAC1 in human THP1 cells assessed as increase in histone H3 acetylation level at 50 uM after 12 hrs by Western blot analysis relative to control; assay type: cell-based
Method in brief: (§1)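 THP-1 cells treated 12 h at the indicated concentrations. Acetylated histone H3 and H4 detected by Western blot (20 μg protein, 12% SDS-PAGE, PVDF, primary antibodies 1:1000). Histone loading checked by Coomassie staining.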

[6] = tested on: THP-1; experiment: Downregulation of HDAC6 mRNA expression in human THP1 cells at 100 uM after 24 hrs by RT-PCR method; assay type: functional, cell-based
Method in brief: (§2)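 THP-1 cells in RPMI 1640 with 10% heat-inactivated FCS, 37 °C, 5% CO2. Seeded 2.0 × 10^6 cells per 3.5 cm dish and treated 24 h, at 1 mM for the 1 mM lines and 100 μM for the 100 μM lines. RNA extracted in TRIzol, then real-time RT-PCR normalized to 18S rRNA. Means ± SD of three independent experiments; ANOVA with Bonferroni post hoc.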

[7] = organism: Homo sapiens; experiment: Upregulation of HDAC1 inhibition/ERK signalling activation-mediated extracellular SOD mRNA expression in human THP1 cells at 1 to 10 uM incubated for 24 hrs by RT-PCR method; assay type: cell-based
Method in brief: (§3)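 THP-1 cells treated 24 h at the indicated concentrations, or at 100 μM for the indicated times. EC-SOD mRNA measured by real-time RT-PCR normalized to 18S rRNA. Means ± SD of three independent experiments.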

[8] = organism: Homo sapiens; experiment: Upregulation of HDAC1 inhibition/ERK signalling activation-mediated extracellular SOD protein expression in human THP1 cells at 100 uM incubated for 24 hrs by ELISA; assay type: cell-based
Method in brief: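 THP-1 cells treated 24 h at 100 μM and collected in PBS. Cellular EC-SOD protein content measured by ELISA. Means ± SD of three independent experiments.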

[9] = biological target: Histone deacetylase 1 (Homo sapiens) (UniProt Q13547); experiment: Inhibition of HDAC1 in human THP1 cells assessed as increase in histone H4 acetylation level at 100 uM after 12 hrs by Western blot analysis relative to control; assay type: cell-based; method in brief: as §1
[10] = tested on: THP-1; experiment: Upregulation of HDAC4 mRNA expression in human THP1 cells at 100 uM after 24 hrs by RT-PCR method; assay type: functional, cell-based; method in brief: as §2
[11] = organism: Homo sapiens; experiment: Upregulation of HDAC1 inhibition/ERK signalling activation-mediated extracellular SOD mRNA expression in human THP1 cells at 100 uM by RT-PCR method; assay type: cell-based; details: TDE = time-dependent effect; method in brief: as §3
[12] = tested on: THP-1; experiment: Downregulation of HDAC5 mRNA expression in human THP1 cells at 100 uM after 24 hrs by RT-PCR method; assay type: functional, cell-based; method in brief: as §2
[13] = tested on: THP-1; experiment: Downregulation of HDAC1 mRNA expression in human THP1 cells at 100 uM after 24 hrs by RT-PCR method; assay type: functional, cell-based; method in brief: as §2
[14] = biological target: Histone deacetylase 1 (Homo sapiens) (UniProt Q13547); experiment: Inhibition of HDAC1 in human THP1 cells assessed as increase in histone H3 acetylation level at 100 uM after 12 hrs by Western blot analysis relative to control; assay type: cell-based; method in brief: as §1
[15] = biological target: Histone deacetylase 1 (Homo sapiens) (UniProt Q13547); experiment: Inhibition of HDAC1 in human THP1 cells assessed as increase in histone H4 acetylation level at 50 uM after 12 hrs by Western blot analysis relative to control; assay type: cell-based; method in brief: as §1
[16] = organism: Homo sapiens; experiment: Induction of ERK phosphorylation in human THP1 cells at 50 to 100 uM incubated for 3 hrs by Western blot analysis; assay type: cell-based
Method in brief: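 THP-1 cells treated 3 h at the indicated concentrations. Whole-cell extracts, 20 μg protein, run on 12% SDS-PAGE and transferred to PVDF. Blocked in 1% BSA/PBS. Probed with anti-phospho-ERK and anti-ERK (1:1000), then biotin-conjugated secondary (1:1000).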

[17] = biological target: Histone deacetylase 1 (Homo sapiens) (UniProt Q13547); experiment: Upregulation of HDAC1 inhibition-mediated histone H3 acetylation-induced extracellular SOD expression in human THP1 cells at 100 uM after 12 hrs by chromatin immunoprecipitation method; assay type: cell-based
Method in brief: (§4)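 THP-1 cells (5 × 10^6) treated 12 h, at 1 mM or 100 μM per line. Cross-linked with formaldehyde 5 min at room temperature and chromatin sonicated to 150–800 bp. Immunoprecipitated overnight on protein G beads and washed in RIPA I/II and TE. Eluted with RNase A and proteinase K. EC-SOD promoter binding expressed as % of input.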

[18] = tested on: THP-1; experiment: Cytotoxicity against human THP1 cells assessed as reduction in cell viability at 100 uM after 24 hrs by MTT assay; assay type: cell-based; details: thp-1, 24 h
Method in brief: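 THP-1 cells treated 24 h in 24-well plates; medium replaced with 10% FCS-RPMI 1640 containing 0.5 mg/mL MTT, 2 h at 37 °C, 5% CO2. Formazan dissolved in 2-propanol with 0.04 N HCl, read at 595 nm (reference 655 nm). Mean ± SD, n = 3.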

[19] = biological target: Histone deacetylase 1 (Homo sapiens) (UniProt Q13547); experiment: Upregulation of HDAC1 inhibition-mediated histone H4 acetylation-induced extracellular SOD expression in human THP1 cells at 100 uM after 12 hrs by chromatin immunoprecipitation method; assay type: cell-based; method in brief: as §4
[20] = tested on: THP-1; experiment: Upregulation of HDAC10 mRNA expression in human THP1 cells at 100 uM after 24 hrs by RT-PCR method; assay type: functional, cell-based; method in brief: as §2
[21] = tested on: THP-1; experiment: Downregulation of HDAC2 mRNA expression in human THP1 cells at 100 uM after 24 hrs by RT-PCR method; assay type: functional, cell-based; method in brief: as §2

Histone deacetylase 1 (Homo sapiens), sequence (Q13547 whole entry, the tested form may be a part): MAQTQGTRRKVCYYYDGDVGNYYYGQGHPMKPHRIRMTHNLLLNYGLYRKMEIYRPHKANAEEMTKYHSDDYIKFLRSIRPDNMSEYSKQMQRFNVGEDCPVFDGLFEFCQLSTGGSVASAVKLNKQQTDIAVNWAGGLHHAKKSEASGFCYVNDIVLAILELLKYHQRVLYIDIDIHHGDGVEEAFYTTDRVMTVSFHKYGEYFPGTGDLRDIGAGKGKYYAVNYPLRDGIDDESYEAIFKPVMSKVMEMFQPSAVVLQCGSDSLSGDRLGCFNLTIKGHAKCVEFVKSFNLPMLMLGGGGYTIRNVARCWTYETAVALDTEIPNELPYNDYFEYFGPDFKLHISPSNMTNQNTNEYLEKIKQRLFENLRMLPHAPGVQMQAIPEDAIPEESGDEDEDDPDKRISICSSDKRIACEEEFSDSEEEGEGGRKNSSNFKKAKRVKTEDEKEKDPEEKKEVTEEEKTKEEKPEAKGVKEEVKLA

**Q.** What does the source list for CC(/C=C/C(=O)NO)=C\[C@@H](C)C(=O)c1ccc(N(C)C)cc1?
**A.** Activity [1]: Active; Activity [2]: Active

**Q.** Which results are given for CCCCCCC(/C=C/C(=O)OCC)OO (stereo unspecified)?
**A.** inhibition [3]: 50%; Activity [4]: inactive; fold change (FC) [5]: 1.82; Activity [6]: Active; Activity [7]: inactive; Activity [8]: Active; fold change (FC) [9]: 3.77; Activity [10]: Active; Activity [11]: Tde; Activity [12]: Active; Activity [13]: Active; fold change (FC) [14]: 4.27; fold change (FC) [15]: 3.32; Activity [16]: Active; Activity [17]: Active; Activity [18]: Non-Toxic; Activity [19]: Active; Activity [20]: Active; Activity [21]: Active
